Assay results reported in ChEMBL document CHEMBL1208768, “Synthesis, selective anti-Helicobacter pylori activity, and cytotoxicity of novel N-substituted-2-oxo-2H-1-benzopyran-3-carboxamides” (Bioorg Med Chem Lett, 2010).
≈ marks a conversion by molar mass, not a printed value. Calls of active or inactive are those of the source. The calls are words filed in the database; no cut-off is given here.

Experiments:
Staphylococcus aureus = assay: Antibacterial activity against Staphylococcus aureus after 18 to 22 hrs by broth microdilution method; type: functional
Outline: (§1)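 Clinical respiratory-tract isolates from patients, subcultured for purity and identified conventionally. Broth microdilution per NCCLS in Mueller–Hinton II broth; each plate had growth controls (bacteria, no compound) and medium-only controls. Incubation 18–22 h at 35 °C. MIC taken as the lowest concentration giving complete growth inhibition by unaided eye.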

[1] = tested on: Staphylococcus epidermidis; assay: Antibacterial activity against Staphylococcus epidermidis after 18 to 22 hrs by broth microdilution method; type: functional; outline: as §1
Staphylococcus hominis = assay: Antibacterial activity against Staphylococcus hominis after 18 to 22 hrs by broth microdilution method; type: functional; outline: as §1
[2] = tested on: Staphylococcus haemolyticus; assay: Antibacterial activity against Staphylococcus haemolyticus after 18 to 22 hrs by broth microdilution method; type: functional; outline: as §1
Enterococcus faecalis = assay: Antibacterial activity against Streptococcus faecalis after 18 to 22 hrs by broth microdilution method; type: functional; outline: as §1
Escherichia coli = assay: Antibacterial activity against Escherichia coli after 18 to 22 hrs by broth microdilution method; type: functional; outline: as §1
Klebsiella pneumoniae = assay: Antibacterial activity against Klebsiella pneumoniae after 18 to 22 hrs by broth microdilution method; type: functional; outline: as §1
Klebsiella oxytoca = assay: Antibacterial activity against Klebsiella oxytoca after 18 to 22 hrs by broth microdilution method; type: functional; outline: as §1
Enterobacter = assay: Antibacterial activity against Enterobacter after 18 to 22 hrs by broth microdilution method; type: functional; outline: as §1
Klebsiella aerogenes = assay: Antibacterial activity against Enterobacter aerogenes after 18 to 22 hrs by broth microdilution method; type: functional; outline: as §1
Citrobacter freundii = assay: Antibacterial activity against Citrobacter freundii after 18 to 22 hrs by broth microdilution method; type: functional; outline: as §1
Proteus vulgaris = assay: Antibacterial activity against Proteus vulgaris after 18 to 22 hrs by broth microdilution method; type: functional; outline: as §1
Candida albicans = assay: Antifungal activity against Candida albicans after 24 hrs by broth microdilution method; type: functional
Outline: (§2)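 Candida isolates from respiratory-tract specimens, tested by NCCLS broth microdilution in Sabouraud dextrose broth. Serial compound dilutions inoculated to 10³/mL, with fungus-only and medium-only controls. Incubated 24 h at 37 °C. MIC was the lowest concentration with complete visible growth inhibition.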

[Candida] sake = Antifungal activity against Candida sake after 24 hrs by broth microdilution method; type: functional; settings: Fermentozyma sake; outline: as §2
Pichia kudriavzevii = assay: Antifungal activity against Candida krusei after 24 hrs by broth microdilution method; type: functional; outline: as §2
Helicobacter pylori [3] = assay: Antibacterial activity against Helicobacter pylori ATCC 43504 clinical isolates after 72 hrs by agar dilution method; type: functional; settings: ATCC 43504, 72 h
Outline: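 Agar dilution per NCCLS. Twenty clinical strains from duodenal ulcer or gastritis patients, with ATCC 43504 as control in each session, were subcultured twice on Columbia agar plus 10% horse serum and 0.25% yeast extract (72 h, 37 °C, 10% CO₂). Inoculum of 0.5 McFarland in Wilkins Chalgren broth, about 5 × 10⁵ CFU/spot by Steer's replicator. Plates held twofold compound dilutions down to 0.0039 µg/mL and were incubated 72 h at 37 °C, 10% CO₂. MIC was the lowest concentration inhibiting visible growth.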

Helicobacter pylori [4] = assay: Antibacterial activity against metronidazole-resistant Helicobacter pylori NCTC 11637 after 72 hrs by agar dilution method; type: functional; settings: NCTC 11637, 72 h
Outline: (§3)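 H. pylori clinical isolates (ATCC 43504 control each session) stored at -80 °C and subcultured twice on Columbia agar with 10% horse serum and 0.25% yeast extract. Suspensions of 0.5 McFarland were spotted by Steer's replicator at about 5 × 10⁵ CFU/spot onto agar with twofold compound dilutions. Plates were incubated 72 h at 37 °C in 10% CO₂. MIC was the lowest concentration without visible growth.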

Helicobacter pylori [5] = assay: Antibacterial activity against metronidazole-resistant Helicobacter pylori isolate 1 after 72 hrs by agar dilution method; type: functional; settings: isolate 1, 72 h; outline: as §3
Helicobacter pylori [6] = assay: Antibacterial activity against metronidazole-resistant Helicobacter pylori isolate 8 after 72 hrs by agar dilution method; type: functional; settings: isolate 8, 72 h; outline: as §3
Helicobacter pylori [7] = assay: Antibacterial activity against metronidazole-resistant Helicobacter pylori isolate 18 after 72 hrs by agar dilution method; type: functional; settings: isolate 18, 72 h; outline: as §3
Helicobacter pylori [8] = assay: Antibacterial activity against metronidazole-resistant Helicobacter pylori isolate 20 after 72 hrs by agar dilution method; type: functional; settings: isolate 20, 72 h; outline: as §3
[9] = Cytotoxicity against human EAhy926 cells assessed as cell survival at 50 ug/mL after 24 hrs by trypan blue exclusion assay; type: cell-based, EA.hy 926; settings: read-out: Survival
Outline: (§4)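 EAhy cells in DMEM (high glucose) with 10% FBS, at 1 × 10⁵/mL in exponential growth and 60–70% confluent, were exposed 24 h at 37 °C to compounds from DMSO stocks (final DMSO ≤0.5%). Controls were cells alone or with DMSO, and 1 mM sodium nitroprusside as positive control. Cells were scraped, mixed 1:1 with 0.4% Trypan blue and counted on a hemocytometer by two operators. Result given as % viable cells.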

[10] = Cytotoxicity against human EAhy926 cells assessed as cell survival at 5 ug/mL after 24 hrs by trypan blue exclusion assay; type: cell-based, EA.hy 926; settings: read-out: Survival; outline: as §4
[11] = Cytotoxicity against human EAhy926 cells assessed as cell survival at 0.5 ug/mL after 24 hrs by trypan blue exclusion assay; type: cell-based, EA.hy 926; settings: read-out: Survival; outline: as §4
[12] = Cytotoxicity against human EAhy926 cells assessed as cell survival at 0.05 ug/mL after 24 hrs by trypan blue exclusion assay; type: cell-based, EA.hy 926; settings: read-out: Survival; outline: as §4
[13] = Cytotoxicity against human EAhy926 cells assessed as cell survival at 5 ug/mL after 24 hrs by MTT assay; type: cell-based, EA.hy 926; settings: read-out: Survival
[14] = Cytotoxicity against human EAhy926 cells assessed as cell survival at 0.5 ug/mL after 24 hrs by MTT assay; type: cell-based, EA.hy 926; settings: read-out: Survival
AGS [15] = assay: Antiinflammatory activity in human AGS cells assessed as inhibition of IL-8 production at 5 ug/mL after 24 hrs; type: functional, cell-based
Outline: (§5)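 AGS gastric adenocarcinoma cells were grown in F-12K with 10% FBS. They were seeded at 1 × 10⁵/mL for 24 h, preincubated 1 h with compound at 5 or 0.5 µg/mL, then exposed to H. pylori.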

AGS [16] = assay: Antiinflammatory activity in human AGS cells assessed as inhibition of IL-8 production at 0.5 ug/mL after 24 hrs; type: functional, cell-based; outline: as §5
AGS (Homo sapiens) = assay: Cytotoxicity against human AGS cells assessed as cell survival at 50 ug/mL after 24 hrs by MTT assay

Row | SMILES | MIC (Staphylococcus aureus) [µg/mL] | MIC [1] [µg/mL] | MIC (Staphylococcus hominis) [µg/mL] | MIC [2] [µg/mL] | MIC (Enterococcus faecalis) [µg/mL] | MIC (Escherichia coli) [µg/mL] | MIC (Klebsiella pneumoniae) [µg/mL] | MIC (Klebsiella oxytoca) [µg/mL] | MIC (Enterobacter) [µg/mL] | MIC (Klebsiella aerogenes) [µg/mL] | MIC (Citrobacter freundii) [µg/mL] | MIC (Proteus vulgaris) [µg/mL] | MIC (Candida albicans) [µg/mL] | MIC ([Candida] sake) [µg/mL] | MIC (Pichia kudriavzevii) [µg/mL] | MIC50 (Helicobacter pylori [3]) [µg/mL] | MIC90 (Helicobacter pylori [3]) [µg/mL] | MIC (Helicobacter pylori [4]) [µg/mL] | MIC (Helicobacter pylori [5]) [µg/mL] | MIC (Helicobacter pylori [6]) [µg/mL] | also measured
1 | CCOC(=O)c1ccc(NC(=O)c2cc3cc(O)ccc3oc2=O)cc1 | > 128 | > 128 | > 128 | > 128 | > 128 | > 128 | > 128 | > 128 | > 128 | > 128 | > 128 | > 128 | > 128 | > 128 | > 128 | 4 (≈ 11.3 µM) | 8 (≈ 22.6 µM) | 8 (≈ 22.6 µM) | 4 (≈ 11.3 µM) | 2 (≈ 5.66 µM) | MIC (Helicobacter pylori [7]): 8 µg/mL (≈ 22.6 µM); MIC (Helicobacter pylori [8]): 2 µg/mL (≈ 5.66 µM); viability at 24 h, 50 ug/mL [9]: 77%; viability at 24 h, 5 ug/mL [10]: 80%; viability at 24 h, 0.5 ug/mL [11]: 83%; viability at 24 h, 0.05 ug/mL [12]: 93%; viability at 24 h, 5 ug/mL [13]: 99%; viability at 24 h, 0.5 ug/mL [14]: 99%; inhibition (AGS [15]): inactive; inhibition (AGS [16]): inactive; viability at 24 h, 50 ug/mL (AGS (Homo sapiens)): 82%
2 | CCOC(=O)c1ccc(NC(=O)c2cc3cc(C)ccc3oc2=O)cc1 | > 128 | > 128 | > 128 | > 128 | > 128 | > 128 | > 128 | > 128 | > 128 | > 128 | > 128 | > 128 | > 128 | > 128 | > 128 | 4 (≈ 11.4 µM) | 8 (≈ 22.8 µM) | 4 (≈ 11.4 µM) | 8 (≈ 22.8 µM) | 8 (≈ 22.8 µM) | MIC (Helicobacter pylori [7]): 2 µg/mL (≈ 5.69 µM); MIC (Helicobacter pylori [8]): 2 µg/mL (≈ 5.69 µM); viability at 24 h, 50 ug/mL [9]: 14%; viability at 24 h, 5 ug/mL [10]: 59%; viability at 24 h, 0.5 ug/mL [11]: 77%; viability at 24 h, 0.05 ug/mL [12]: 80%; viability at 24 h, 5 ug/mL [13]: 81%; viability at 24 h, 0.5 ug/mL [14]: 99%; inhibition (AGS [15]): inactive; inhibition (AGS [16]): inactive; viability at 24 h, 50 ug/mL (AGS (Homo sapiens)): 63%
3 | O=C(O)c1ccc(NC(=O)c2cc3ccc(O)cc3oc2=O)cc1 | > 128 | > 128 | > 128 | > 128 | > 128 | > 128 | > 128 | > 128 | > 128 | > 128 | > 128 | > 128 | > 128 | > 128 | > 128 | 8 (≈ 24.6 µM) | 16 (≈ 49.2 µM) | 8 (≈ 24.6 µM) | 8 (≈ 24.6 µM) | 4 (≈ 12.3 µM) | MIC (Helicobacter pylori [7]): 8 µg/mL (≈ 24.6 µM); MIC (Helicobacter pylori [8]): 8 µg/mL (≈ 24.6 µM); viability at 24 h, 50 ug/mL [9]: 82%; viability at 24 h, 5 ug/mL [10]: 92%; viability at 24 h, 0.5 ug/mL [11]: 93%; viability at 24 h, 0.05 ug/mL [12]: 98%; viability at 24 h, 5 ug/mL [13]: 99%; viability at 24 h, 0.5 ug/mL [14]: 99%; inhibition (AGS [15]): inactive; inhibition (AGS [16]): inactive; viability at 24 h, 50 ug/mL (AGS (Homo sapiens)): 77%
4 | COc1ccc2oc(=O)c(C(=O)Nc3ccc(C(=O)O)cc3)cc2c1 | > 128 | > 128 | > 128 | > 128 | > 128 | > 128 | > 128 | > 128 | > 128 | > 128 | > 128 | > 128 | > 128 | > 128 | > 128 | 4 (≈ 11.8 µM) | 8 (≈ 23.6 µM) | 4 (≈ 11.8 µM) | 8 (≈ 23.6 µM) | 4 (≈ 11.8 µM) | MIC (Helicobacter pylori [7]): 4 µg/mL (≈ 11.8 µM); MIC (Helicobacter pylori [8]): 4 µg/mL (≈ 11.8 µM); viability at 24 h, 50 ug/mL [9]: 62%; viability at 24 h, 5 ug/mL [10]: 69%; viability at 24 h, 0.05 ug/mL [12]: 85%; viability at 24 h, 5 ug/mL [13]: 99%; viability at 24 h, 0.5 ug/mL [14]: 99%; inhibition (AGS [15]): inactive; inhibition (AGS [16]): inactive
